In ChEMBL document CHEMBL2380254, “Optimization of tocotrienols as antiproliferative and antimigratory leads” (Eur J Med Chem, 2013):

Legend:
Type in all cases: functional
T47D [1] = assay: Growth inhibition of human T47D cells assessed as cell growth at 10 uM after 48 hrs by sulforhodamine B assay; conditions: read-out: Activity
Summary of the method: (§1)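 Single-dose NCI-60 test at 10 µM. Cells were grown in RPMI 1640 with 5% FBS and 2 mM L-glutamine, preincubated 24 h, with T0 plates TCA-fixed. Exposure was 48 h at 37 °C, 5% CO2. Cells were fixed with cold TCA (final 10%, 4 °C, 60 min), stained with SRB and read at 515 nm. Percent growth was taken relative to T0 and untreated control; negative values denote cell kill.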

[2] = Growth inhibition of human Hs 578T cells assessed as cell growth at 10 uM after 48 hrs by sulforhodamine B assay; conditions: read-out: Activity
Summary of the method: (§2)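 NCI-60 single-dose screen at 10 µM: cells in RPMI 1640 with 5% FBS, preincubated 24 h, then exposed 48 h at 37 °C. TCA fixation (16% final for suspension cells), SRB staining, absorbance 515 nm. Percent growth relative to time-zero and untreated control plates; negative values indicate cell kill.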

PC-3 [3] = assay: Growth inhibition of human PC3 cells assessed as cell growth at 10 uM after 48 hrs by sulforhodamine B assay; conditions: PC-3, 48 h, read-out: Activity
Summary of the method: (§3)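 Single-dose NCI-60 screen: adherent cells in RPMI 1640 with 5% FBS were exposed to 10 µM for 48 h at 37 °C after a 24 h preincubation. They were fixed in situ with cold TCA (10% final), stained with 0.4% SRB in 1% acetic acid, solubilized in 10 mM Tris base, and read at 515 nm. Percent growth was taken relative to time-zero and control plates.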

CAKI-1 = assay: Growth inhibition of human CAKI-1 cells assessed as cell growth at 10 uM after 48 hrs by sulforhodamine B assay; conditions: CAKI-1, 48 h, read-out: Activity; summary of the method: as §2
A498 = assay: Growth inhibition of human A498 cells assessed as cell growth at 10 uM after 48 hrs by sulforhodamine B assay; conditions: A498, 48 h, read-out: Activity; summary of the method: as §2
[4] = Growth inhibition of human NCI-ADR-RES cells assessed as cell growth at 10 uM after 48 hrs by sulforhodamine B assay; conditions: read-out: Activity; summary of the method: as §3
OVCAR-4 = assay: Growth inhibition of human OVCAR4 cells assessed as cell growth at 10 uM after 48 hrs by sulforhodamine B assay; conditions: OVCAR-4, 48 h, read-out: Activity; summary of the method: as §3
UACC-62 = assay: Growth inhibition of human UACC62 cells assessed as cell growth at 10 uM after 48 hrs by sulforhodamine B assay; conditions: UACC-62, 48 h, read-out: Activity; summary of the method: as §1
Malme-3M = assay: Growth inhibition of human MALME-3M cells assessed as cell growth at 10 uM after 48 hrs by sulforhodamine B assay; conditions: read-out: Activity; summary of the method: as §3
SNB-75 = assay: Growth inhibition of human SNB75 cells assessed as cell growth at 10 uM after 48 hrs by sulforhodamine B assay; conditions: SNB-75, 48 h, read-out: Activity; summary of the method: as §1
SW-620 = assay: Growth inhibition of human SW620 cells assessed as cell growth at 10 uM after 48 hrs by sulforhodamine B assay; conditions: SW-620, 48 h, read-out: Activity; summary of the method: as §1
[5] = Growth inhibition of human HCC2998 cells assessed as cell growth at 10 uM after 48 hrs by sulforhodamine B assay; conditions: HCC 2998, 48 h, read-out: Activity; summary of the method: as §2
HL-60(TB) = assay: Growth inhibition of human HL-60(TB) cells assessed as cell growth at 10 uM after 48 hrs by sulforhodamine B assay; conditions: HL-60, 48 h, read-out: Activity
Summary of the method: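 NCI-60 single-dose screen run at 10 µM on HL-60(TB) suspension cells in RPMI 1640 with 5% FBS and 2 mM L-glutamine. Cells were preincubated for 24 h, with a time-zero plate fixed then. Exposure lasted 48 h at 37 °C. Settled cells were fixed with TCA (16% final), stained with SRB and read at 515 nm. Percent growth is relative to control and T0.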

CCRF-CEM = assay: Growth inhibition of human CCRF-CEM cells assessed as cell growth at 10 uM after 48 hrs by sulforhodamine B assay; conditions: read-out: Activity; summary of the method: as §2
T47D [6] = assay: Growth inhibition of human T47D cells after 48 hrs by sulforhodamine B assay
Summary of the method: (§4)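 NCI-60 five-dose screen. Cells were grown in RPMI 1640 with 5% FBS and 2 mM L-glutamine, plated at 5000–40,000 cells/well and incubated 24 h before dosing, with T0 plates TCA-fixed. DMSO stocks were diluted to doses of […] and exposed 48 h at 37 °C, 5% CO2. Cells were fixed with cold TCA (final 10%, 60 min, 4 °C), stained with 0.4% SRB in 1% acetic acid for 10 min, solubilized in 10 mM trizma base and read at 515 nm. GI50 is where 100×(T−T0)/(C−T0)=50.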

[7] = Growth inhibition of human Hs 578T cells after 48 hrs by sulforhodamine B assay
Summary of the method: (§5)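 NCI-60 screen: cells in RPMI 1640 with 5% FBS and 2 mM glutamine, 5000–40,000 cells/well, preincubated 24 h. Five concentrations (10-fold dilutions; 100 to 0.001 µM) applied for 48 h at 37 °C. TCA fixation, SRB stain, absorbance at 515 nm. Time-zero plates included; GI50 where 100×(T−T0)/(C−T0)=50.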

DU-145 = assay: Growth inhibition of human DU145 cells after 48 hrs by sulforhodamine B assay; conditions: DU-145, 48 h; summary of the method: as §5
PC-3 [8] = assay: Growth inhibition of human PC3 cells after 48 hrs by sulforhodamine B assay; conditions: PC-3, 48 h
Summary of the method: (§6)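 NCI-60 panel cells grown in RPMI 1640 with 5% FBS and 2 mM L-glutamine, seeded at 5000–40,000 cells/well and preincubated 24 h. Five 10-fold dilutions (0.001–100 µM) from DMSO stocks were added for 48 h at 37 °C. Adherent cells were fixed with cold TCA (10% final) for 60 min at 4 °C, stained with 0.4% SRB, and read at 515 nm. GI50 was set where 100×(T−T0)/(C−T0)=50.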

ACHN = assay: Growth inhibition of human ACHN cells after 48 hrs by sulforhodamine B assay; summary of the method: as §5
OVCAR-5 = assay: Growth inhibition of human OVCAR5 cells after 48 hrs by sulforhodamine B assay; conditions: OVCAR-5, 48 h; summary of the method: as §6
OVCAR-3 = assay: Growth inhibition of human OVCAR3 cells after 48 hrs by sulforhodamine B assay; conditions: OVCAR-3, 48 h; summary of the method: as §6
U-251 = assay: Growth inhibition of human U251 cells after 48 hrs by sulforhodamine B assay; conditions: U-251, 48 h; summary of the method: as §4
SF-268 = assay: Growth inhibition of human SF268 cells after 48 hrs by sulforhodamine B assay; conditions: SF-268, 48 h; summary of the method: as §6
HCT-15 = assay: Growth inhibition of human HCT15 cells after 48 hrs by sulforhodamine B assay; conditions: HCT-15, 48 h; summary of the method: as §5
K562 = assay: Growth inhibition of human K562 cells assessed as cell growth at 10 uM after 48 hrs by sulforhodamine B assay; conditions: K562, 48 h, read-out: Activity; summary of the method: as §2

Row | SMILES | growth at 10 µM (T47D [1]) [%] | growth at 10 µM [2] [%] | growth at 10 µM (PC-3 [3]) [%] | growth at 10 µM (CAKI-1) [%] | growth at 10 µM (A498) [%] | growth at 10 µM [4] [%] | growth at 10 µM (OVCAR-4) [%] | growth at 10 µM (Malme-3M) [%] | growth at 10 µM (SNB-75) [%] | growth at 10 µM (SW-620) [%] | growth at 10 µM [5] [%] | growth at 10 µM (HL-60(TB)) [%] | growth at 10 µM (CCRF-CEM) [%] | GI50 (T47D [6]) [µM] | GI50 [7] [µM] | GI50 (DU-145) [µM] | GI50 (PC-3 [8]) [µM] | GI50 (ACHN) [µM] | GI50 (OVCAR-5) [µM] | GI50 (OVCAR-3) [µM] | other results
1 | CC(C)=CCC/C(C)=C/CC/C(C)=C/CC[C@]1(C)CCc2c3c(c(C)c(C)c2O1)OCN(CCCCCCO)C3 | 8.28 | 90.4 | 51 | 47 | 111 | 30.1 | 3.51 | 85.7 | 62.8 | -29.4 | -63.7 | 65.9 | 5.83 | 2.84 | 3.04 | 2.96 | 2.52 | 2.75 | 2.76 | 2.82 | growth at 10 µM (UACC-62): 86.7%; GI50 (U-251): 2.73 µM; GI50 (SF-268): 2.81 µM; GI50 (HCT-15): 2.69 µM
2 | CC(C)=CCC/C(C)=C/CC/C(C)=C/CC[C@]1(C)CCc2c3c(cc(C)c2O1)OCN(CCc1ccc(O)cc1)C3 | 6.16 | -6.12 | 61.1 | 70.3 | 100 | 37.5 | 3.53 | 95.8 | 44.4 | -95.2 | -84.7 | 31.2 | 2.75 | 6.06 | 6.29 | 5.75 | 5.07 | 5.94 | 6.11 | 3.56 | growth at 10 µM (K562): 3.51%; GI50 (U-251): 4.32 µM; GI50 (SF-268): 6.17 µM; GI50 (HCT-15): 5.87 µM
3 | CC(C)=CCC/C(C)=C/CC/C(C)=C/CC[C@]1(C)CCc2c3c(cc(C)c2O1)OCN(CCCCO)C3 | -7.14 | 44.8 | 61.4 | 34 | 103 | -68.8 | -94.8 | 51.2 | 41.5 | -79.7 | -88.7 | -2.37 | -0.6 | 16.4 | 18.5 | 16.7 | 16.2 | 16.3 | 17.3 | 17.2 | growth at 10 µM (UACC-62): 68.5%; GI50 (U-251): 6.64 µM; GI50 (SF-268): 17.7 µM; GI50 (HCT-15): 17.7 µM
4 | CC(C)=CCC/C(C)=C/CC/C(C)=C/CC[C@]1(C)CCc2c3c(c(C)c(C)c2O1)OCN(CCCCCCCCO)C3 | 56.1 | 81.7 | 26.8 | 31.3 | 117 | 66.6 | 57.9 | 71.7 | 74.3 | 10.1 | -87 | 31 | 10.4 | 3.03 | 2.61 | 2.98 | 2.37 | 2.62 | 2.83 | 2.79 | growth at 10 µM (UACC-62): 93.1%; GI50 (U-251): 2.61 µM; GI50 (SF-268): 2.78 µM; GI50 (HCT-15): 3.32 µM
5 | CC(C)=CCC/C(C)=C/CC/C(C)=C/CC[C@]1(C)CCc2c3c(c(C)c(C)c2O1)OCN(CCCCO)C3 | 59.1 | 91.6 | 71.8 | 70.1 | 116 | 57.5 | 77.5 | 93.3 | 74.2 | -16.1 | -61.8 | 72.2 | 39.9 | > 10 | > 10 | 6.55 | 8.37 | > 10 | > 10 | 3.85 | growth at 10 µM (UACC-62): 96.6%; GI50 (U-251): 1.55 µM; GI50 (SF-268): > 10 µM; GI50 (HCT-15): 4.8 µM
